Assay results reported in ChEMBL document CHEMBL4665791 (J Med Chem, 2020).

Tests used:
[1] = Cytotoxicity against human iPSC-derived neurons assessed as decrease in SNAP25 signal; assay type: tissue-based; settings: induced pluripotent stem cell-derived neuron
[2] = Cytotoxicity against human iPSC-derived neurons assessed as effect on cell-rounding; assay type: tissue-based; settings: induced pluripotent stem cell-derived neuron
HEK293 [3] = experiment: Cytotoxicity against HEK293 cells assessed inhibition of cell proliferation after 24 hrs by MTT assay; assay type: cell-based; settings: Homo sapiens, HEK293, 24 h
Procedure, shortened: (§1)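 HEK293T cells in DMEM with 10% FBS and 1% Pen Strep were seeded at 5,000 cells/well and left 24 h at 37 °C, 5% CO2. Compounds were then added as 2-fold dilutions from 100 to 3.13 μM (1% DMSO) for 24 h. MTT was added for 4 h, and formazan was dissolved in acidified isopropanol. A570 was read with 630 nm background subtracted, normalized to DMSO control, and fitted with a four-parameter curve for IC50.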

HEK293 [4] = experiment: Cytotoxicity against HEK293 cells assessed inhibition of cell proliferation up to 100 uM after 24 hrs by MTT assay; assay type: cell-based; settings: human, hek293, 24 h; procedure, shortened: as §1

## CS(=O)(=O)SCCCCCCCN(O)C(=O)/C=C/c1ccc(Cl)cc1Cl
[1]
  Activity: Non-Toxic
[2]
  Activity: Non-Toxic

## CS(=O)(=O)SCCCCCCN(O)C(=O)/C=C/c1ccc(Cl)cc1Cl
[1]
  Activity: Non-Toxic
[2]
  Activity: Non-Toxic
HEK293 [3]
  IC50: 60 µM

## CS(=O)(=O)SCCCCCNC(=O)CC(CC(=O)NO)c1ccc(Cl)cc1Cl (configuration not stated)
[1]
  Activity: Toxic
[2]
  Activity: Toxic

## CS(=O)(=O)SCCCNC(=O)CC(CC(=O)NO)c1ccc(Cl)cc1Cl (configuration not stated)
[1]
  Activity: Toxic
[2]
  Activity: Toxic
HEK293 [4]
  Activity: Non-Toxic

## CS(=O)(=O)SCCCCCCNC(=O)CC(CC(=O)NO)c1ccc(Cl)cc1Cl (configuration not stated)
[1]
  Activity: Toxic
[2]
  Activity: Toxic

## CCCCCNC(=O)CC(CC(=O)NO)c1ccc(Cl)cc1Cl (configuration not stated)
HEK293 [4]
  Activity: Non-Toxic

## CS(=O)(=O)SCCCCCN(O)C(=O)/C=C/c1ccc(Cl)cc1Cl
[1]
  Activity: Non-Toxic
[2]
  Activity: Non-Toxic

## CS(=O)(=O)SCCCCNC(=O)CC(CC(=O)NO)c1ccc(Cl)cc1Cl (configuration not stated)
[1]
  Activity: Toxic
[2]
  Activity: Toxic
